RAM inhibit – inhibitors of the yeast RAM network, primary screen, dse1pr::URA3 reporter, 5-FOA selection; inhibition, % at 50 µM; AID 868, 2007; S. cerevisiae dse1pr::URA3 reporter, 5-FOA growth OD615, 2 d; analog-sensitive cbk1-as2 kinase mutant strain; actives 1.8% (n = 190,000);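 active means inhibition above a set limit, 3 SD over mean compound inhibition, cut at about 8.4% in these data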;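 further: 0% = DMSO-only wells with no growth and 100% = 10 µM 1-NA-PP1 full growth; inhibition rescues growth on 5-FOA so higher OD means more RAM inhibition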
Yeast lifespan up – compounds extending yeast replicative lifespan, primary screen, S. cerevisiae, OD615 | S. cerevisiae growth with nicotinamide; deaD strain in restrictive glucose medium | inhibition of the nicotinamide effect, % at 10 µM | actives 0.68% (n = 130,000) | AID 775, 2007;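 active means inhibition above a set limit, placed 3 SD over the median of all compounds, cut at about 26% in these data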;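 further: 0% = nicotinamide-treated wells and 100% = cells grown without nicotinamide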
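assay system = DeaD-strain S. cerevisiae | buffer or medium = restrictive glucose medium | reagent = 1.5 mM nicotinamide | compound = 10 µM single point, 0.25% DMSO | incubation = 48 h compound exposure at 30 °C, humidified | signal = OD615 measurement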
BB579 growth dn – growth inhibitors of yeast BB579 in restrictive medium, primary screen, yeast lifespan-shortening project, S. cerevisiae. OD615, 48 h. inhibition, % at 10 µM. actives 0.51% (n = 140,000). AID 804, 2007;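 active means inhibition above a set limit, 3 SD over the mean compound inhibition, cut at about 44% in these data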
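Test system: S. cerevisiae DeaD strain BB579 yeast; Medium: restrictive CSMM-D medium; Compound: one dose, 10 µM compound with 0.25% DMSO; Incubation: 4 h cell preincubation, 48 h compound exposure, 30 °C humidified; Signal: OD at 615 nm; Benchmarks: amphotericin B at 10 µg/mL as positive control.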
SDO1 yeast rescue – growth rescue of sdo1-depleted yeast, primary screen, S. cerevisiae, bone marrow failure model | S. cerevisiae sdo1-depleted JHY4D growth rescue, OD600 30 h; stronger effect = higher value; pdr5 snq2 efflux-pump mutant strain | z-score at 10 µM | actives 0.21% (n = 140,000) | AID 817, 2007;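 active means z-score above 3 at both the 24 hr and the 30 hr optical density reads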;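 further: z-score against mean and SD of all compound wells on the same plate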
* = called active by the depositor; nt = no result shown. Sampled rows, rich in hits. Any-hit rate of the full collection: about 2.7%.

SMILES	RAM inhibit	Yeast lifespan up	BB579 growth dn	SDO1 yeast rescue
Cc1ccc(Nc2nnc(SCc3cc(=O)n4cc(C)ccc4n3)s2)cc1	10.8*	-1.9	-6.3	-1.17
Cc1nc2ccc(S(=O)(=O)N(C)CC(=O)Nc3ccccc3F)cc2s1	0.5	nt	nt	nt
Cc1cccc(C)c1NC(=O)c1sccc1SCc1cccc(C(F)(F)F)c1	11.0*	-1.1	-22.4	-0.65
S=C1NC2(CCCCC2)Nc2ccccc21	-0.5	nt	nt	nt
COCCN1CSC(=S)N(Cc2ccco2)C1	-0.7	-8.5	59.5*	-2.15
O=C(O)c1ccccc1-c1ccccc1C(=O)Nc1cccc(O)c1	1.6	nt	nt	nt
COc1ccc(Cc2nc(-c3ccc(-n4cccc4)cc3)no2)cc1	6.4	-3.6	-26.7	-1.25
CCCCC(=O)NC(=S)Nc1cccc(Cl)c1N1CCCCC1	5.9	29.4*	-46.8	-0.17
O=C(NC12CC3CC(CC(C3)C1)C2)c1ccc(=O)oc1	8.7*	-2.6	-47.1	-0.24
O=C(NCc1ccccc1)C1=C[C@@H](c2coc3ccccc3c2=O)C[C@@H](OCc2ccc(CO)cc2)O1	8.5*	nt	nt	nt
CC(C)(C)C(=O)N1CCC(O)(CS(=O)(=O)c2ccc(Cl)c(Cl)c2)CC1	0.8	nt	nt	nt
COc1cc2c(cc1OC)C(C1C(=O)CC(C)CC1=O)N(C(=O)CCl)CC2 (stereo not given)	1.1	-0.5	9.8	1.22
Cc1c(N=NC2=C(O)CC(C)(C)CC2=O)c(=O)n(-c2ccccc2)n1C	1.1	nt	nt	nt
COc1cc(C(=O)NCCC(C)C)ccc1OCc1ccc(Cl)cc1Cl	9.8*	4.8	-34.6	-0.39
Nc1nnc(SCc2nnc(-c3ccccc3)o2)s1	-0.4	nt	nt	nt
COc1cccc(C(=O)O/N=C(\N)Cc2ccc(Cl)cc2)c1	-1.8	-12.7	100.0*	-2.31
Cc1cc(C(F)(F)F)c(C#N)c(Sc2ccccc2)n1	10.0*	-17.5	-10.4	0.62
Cc1ccc(Cn2cc(C(=O)c3ccc(F)cc3)c(=O)c3cc4c(cc32)OCCO4)cc1	10.3*	4.5	-24.1	-1.21
CCOC(=O)N1CCC(N2CCCC(CO)(Cc3ccccc3C)C2)CC1 (stereo not given)	0.8	nt	nt	nt
COCCCNc1nc2nonc2nc1N(C)CC1CCCN1C (stereo not given)	0.9	nt	nt	nt
COCCCn1c(SCc2nc3ccccc3c(=O)[nH]2)nc2ccccc2c1=O	9.5*	-5.3	-32.4	-0.71
O=C(O)CCN1C(=O)c2ccc(Oc3ccc4c(c3)C(=O)N(CCC(=O)O)C4=O)cc2C1=O	10.4*	-5.6	-47.8	0.87
COc1cccc(C(=O)NCc2ccc3c(c2)cc(C)n3C)c1	10.1*	nt	nt	nt
CC(C)(C)C1=CC(=O)C(=O)C(C(C)(C)C)=C1	2.2	40.3*	-43.6	-1.06
COc1ccc(-c2cc(N)n(S(=O)(=O)c3c(F)c(F)c(F)c(F)c3F)n2)cc1OC	1.9	76.9*	-107.0	-2.81
SMILES	RAM inhibit	Yeast lifespan up	BB579 growth dn	SDO1 yeast rescue
CCCn1c(N)c(N(CCOC)C(=O)/C=C/c2ccc(C(=O)OC)cc2)c(=O)[nH]c1=O	0.0	nt	nt	nt
C=CCOc1ccc(/C=C2\C(=N)N3N=C(S(=O)(=O)CC)SC3=NC2=O)cc1OC	9.6*	nt	nt	nt
COC(=O)/C(=C1/Oc2cc(C)oc(=O)c2S1)C(F)(F)F	1.5	47.4*	-19.4	-0.7
CC(=O)Nc1ccc(-c2csc(NCc3ccco3)n2)cc1	2.4	nt	-14.1	0.85
O=C(O)CCCCCN1C(=O)/C(=C/c2ccncc2)SC1=S	-1.2	40.0*	-29.1	0.81
COc1ccc(/C=C/C(=O)NCCCc2ccccc2)cc1	2.0	-1.1	1.8	-0.57
c1ccc(CSc2nnc(-c3sccc3-n3cccc3)o2)cc1	8.7*	-9.2	-28.4	-0.92
COCCNC(=S)N/N=C/c1ccc(OCc2ccc(C(=O)OC)cc2)c(OC)c1	10.1*	10.0	-71.3	0.24
O=S(=O)(NCc1ccccn1)c1ccc(Cl)s1	0.2	nt	nt	nt
COc1cccc(-c2nnc(SCC(=O)N3CCCc4ccccc43)o2)c1	8.5*	-12.4	-40.3	-1.6
COc1ccc(NC(=O)C(c2ccccc2)N2CCN(c3ccccn3)CC2)cc1Cl (stereo not given)	2.4	nt	nt	nt
